Reference: PMC7106177 (International Immunopharmacology, 2004)
≈ marks a conversion by molar mass, not a printed value.

Tests used:
Type in all cases: cell-based, human
IL-8 mRNA in HFL-1 cells = test: RT-PCR analysis of IL-8 mRNA expression; conditions: TNF-α-stimulated HFL-1
[1] = system: eotaxin 1 production in HFL-1 cells; test: eotaxin 1 production by TNF-α plus IL-4-stimulated HFL-1 cells; conditions: HFL-1, TNF-α/IL-4 stimuli for 48 h; calculated from ELISA data
Method in brief: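 Collagen-plated HFL-1 cells are seeded at 5×10^4/well and adhered overnight. Test compound in 1% FBS medium, or vehicle, is added, and the cells are then stimulated with TNF-α 10 ng/ml plus IL-4 20 U/ml for 48 h at 37 °C. Eotaxin 1 in the supernatant is quantified by sandwich ELISA, with samples at least in duplicate. Values are mean±S.D. of three independent experiments, compared by t-test, and IC50 is derived from the ELISA data.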

[2] = system: IL-8 production in HFL-1 cells; test: IL-8 production by TNF-α-stimulated HFL-1 cells; conditions: for IL-8 production reduced to (% of stimulated control): 1000 μg/ml, P<0.001; for IL-8 production reduced to (% of stimulated control) / concentration at which significant inhibition of IL-8 production was observed: TNF-α 24 h; for concentration at which significant inhibition of IL-8 production was observed: P<0.01
Method in brief: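 HFL-1 fetal lung fibroblasts are grown in Ham's F-12 with 15% heat-inactivated FBS on collagen, then seeded at 5×10^4 cells/well and adhered overnight. Test compound is added in 1% FBS medium, with vehicle controls, followed by TNF-α 10 ng/ml for 24 h at 37 °C. Supernatant IL-8 is measured by sandwich ELISA, at least in duplicate. Data are mean±S.D. of three experiments, analysed by Student's t-test, with IC50 calculated from the ELISA data.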

HFL-1 cells = test: cytotoxicity by LDH assay; conditions: calculated from LDH assay data; for CC30 (cytotoxicity), IL-8 condition: HFL-1, TNF-α stimuli for 24 h; for CC30 (cytotoxicity), eotaxin 1 condition: HFL-1, TNF-α/IL-4 stimuli for 48 h
Method in brief: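 LDH leakage is measured in supernatants from the same HFL-1 cultures under both stimulation conditions: TNF-α 10 ng/ml for 24 h, or TNF-α plus IL-4 20 U/ml for 48 h. Test compound is in 1% FBS medium, and final EtOH or DMSO is mostly below 0.1%. LDH is read with a commercial LDH cytotoxicity kit.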

[3] = system: eotaxin 1 mRNA in HFL-1 cells; test: RT-PCR analysis of eotaxin 1 mRNA expression; conditions: TNF-α plus IL-4-stimulated HFL-1

Compound: CC1(C)[C@@H](O[C@H]2O[C@H](C(=O)O)[C@@H](O)[C@H](O)[C@H]2O[C@@H]2O[C@H](C(=O)O)[C@@H](O)[C@H](O)[C@H]2O)CC[C@]2(C)[C@H]3C(=O)C=C4[C@@H]5C[C@@](C)(C(=O)O)CC[C@]5(C)CC[C@@]4(C)[C@]3(C)CC[C@@H]12 [18α-GL, glycyrrhizin]
- effect on IL-8 mRNA expression (IL-8 mRNA in HFL-1 cells): did not indicate significant effect
- Eotaxin 1 IC50 [1]: 25 µg/mL
- IL-8 production reduced to (% of stimulated control) [2]: 25%
- concentration at which significant inhibition of IL-8 production was observed [2]: more than 300 μg/ml
- CC30 (cytotoxicity), IL-8 condition (HFL-1 cells): 330 µg/mL (≈ 401 µM)
- CC30 (cytotoxicity), eotaxin 1 condition (HFL-1 cells): >1000 µg/mL

Compound: CC1(C)[C@@H](O[C@H]2O[C@H](C(=O)O)[C@@H](O)[C@H](O)[C@H]2O[C@@H]2O[C@H](C(=O)O)[C@@H](O)[C@H](O)[C@H]2O)CC[C@]2(C)[C@H]3C(=O)C=C4[C@@H]5C[C@@](C)(C(=O)O)CC[C@]5(C)CC[C@@]4(C)[C@]3(C)CC[C@@H]12 [18β-GL, glycyrrhizin]
- Eotaxin 1 IC50 [1]: >300 µg/mL
- effect on eotaxin 1 mRNA expression [3]: did not inhibit it at the same doses
- IL-8 production reduced to (% of stimulated control) [2]: 25%
- IL-8 IC50 ([2]; HFL-1, TNF-α stimuli for 24 h, calculated from ELISA data): 370 µg/mL
- concentration at which significant inhibition of IL-8 production was observed [2]: more than 300 μg/ml
- CC30 (cytotoxicity), IL-8 condition (HFL-1 cells): >1000 µg/mL
- CC30 (cytotoxicity), eotaxin 1 condition (HFL-1 cells): >1000 µg/mL

Compound: CC1(C)[C@@H](O[C@H]2O[C@H](C(=O)O)[C@@H](O)[C@H](O)[C@H]2O[C@@H]2O[C@H](C(=O)O)[C@@H](O)[C@H](O)[C@H]2O)CC[C@]2(C)[C@H]3C(=O)C=C4[C@@H]5C[C@@](C)(C(=O)O)CC[C@]5(C)CC[C@@]4(C)[C@]3(C)CC[C@@H]12 [GL, Glycyrrhizin]
- doses needed to inhibit IL-8 and eotaxin 1 production ([2]; IL-8 and eotaxin 1 production, HFL-1): ~1 mg/mL
